Compound activity deposited in PubChem by several laboratories.
STEP inh: STEP phosphatase inhibitors, primary screen, biochemical, fluorescence intensity, uHTS. inhibition, % at 20 µM. 360,000 tested, 0.25% active. recombinant STEP, OMFP fluorogenic substrate. AID 588621, 2011;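 active = inhibition at 20 µM, scaled per plate between control wells, above about 37%, limit read from the data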;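 note: 0% = DMSO with enzyme and substrate and 100% = substrate only without enzyme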
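material = STEP tyrosine phosphatase | reagent = fluorogenic phosphatase substrate OMFP at 25 µM final | doses = single compound dose of 20 µM, 1% DMSO final | schedule = 20 min reaction, room temperature, in the dark | measured by = fluorescence, 480/540 nm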
DNMT1 inh: human DNMT1 methyltransferase inhibitors, primary screen, biochemical, molecular beacon, fluorescence, HinP1I cleavage, uHTS; DNA (cytosine-5)-methyltransferase 1 (Homo sapiens), P26358; 360,000 tested, 0.83% active; AID 588458, 2011; inhibition (reported as % activation of signal), % at 10 µM; in the data active = inhibition above about 50%
SUMO1 PPI mod: modulators of SUMO1 protein-protein interactions, primary screen, biochemical, uHTS; Small ubiquitin-related modifier 1 (Homo sapiens), P63165; SUMO1 binding to a labelled peptide, TR-FRET, 1 h; inhibition, % at 20 µM; 360,000 tested, 0.33% active; in the data active = inhibition above about 37%
Target sequence (P63165 whole entry, looked up): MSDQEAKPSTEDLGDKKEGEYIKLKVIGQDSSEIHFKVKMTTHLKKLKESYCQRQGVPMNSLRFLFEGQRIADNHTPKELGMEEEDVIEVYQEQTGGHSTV
CFTR F508del cor: F508del CFTR correction, initial screen, CFBE line, single point | CFBE cells, YFP halide quenching; stimulated with forskolin plus potentiator P3; % fluorescence drop versus neutral controls | activity (quench increase), % at 7.58 µM | 350,000 tested, 0.36% active | AID 720511, 2013;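 active = mean added fluorescence quench of at least 8% versus neutral control, with both replicates also reaching 8%; inconclusive = only one of the mean or replicate conditions met; inactive = mean below 8% and not both replicates reaching 8%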;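 note: cells transiently co-express mutant CFTR-F508del with the halide-sensitive YFP; corrector assay measuring rescue of mutant channel to the surface after 24 h compound exposure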
Scp1 inh: Scp-1 phosphatase inhibitors, primary screen, biochemical, colorimetric, uHTS. 340,000 tested, 0.88% active. Recombinant Scp1, phosphopeptide, malachite green phosphate absorbance. inhibition, % at 20 µM. AID 493091, 2011;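 active = inhibition above about 50% at 20 µM, limit read from the data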;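 note: plate controls were DMSO wells with enzyme for no effect and wells lacking enzyme for full effect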
Target sequence (Q9GZU7 76-261 limits assumed): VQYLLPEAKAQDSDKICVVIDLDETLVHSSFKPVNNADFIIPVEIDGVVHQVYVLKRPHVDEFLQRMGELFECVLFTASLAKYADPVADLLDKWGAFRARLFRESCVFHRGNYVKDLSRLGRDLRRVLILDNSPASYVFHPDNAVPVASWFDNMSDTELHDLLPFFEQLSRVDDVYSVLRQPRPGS
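System: SCP-1 catalytic domain; Reagent: Phospho 17-mer peptide substrate; Doses: one concentration, 20 µM, with 1.0% DMSO; Incubation: 45 min room-temperature reaction, 5 min colour, 30 min stabiliser; Signal: Phosphate-binding colour reagent, absorbance read at 630 nm.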
LMPTP block: LMPTP phosphatase inhibitors, primary screen, biochemical, fluorescence intensity, uHTS | 360,000 tested, 0.22% active | inhibition, % at 20 µM | Low molecular weight phosphotyrosine protein phosphatase (Homo sapiens), P24666 | recombinant LMPTP-A, OMFP fluorogenic substrate | AID 651560, 2012;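 active = compounds that cut the enzyme signal by at least half of the control window in the single-dose screen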;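 note: plate controls were DMSO wells with enzyme plus substrate for no effect and substrate without enzyme for full effect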
Target sequence (P24666 whole entry, looked up): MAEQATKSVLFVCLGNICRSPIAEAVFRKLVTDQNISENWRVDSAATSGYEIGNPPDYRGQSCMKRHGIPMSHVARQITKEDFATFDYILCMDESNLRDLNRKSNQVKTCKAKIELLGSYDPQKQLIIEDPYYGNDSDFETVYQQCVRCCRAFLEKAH
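Test system: LMPTP-A phosphatase enzyme; input: 0.625 nM LMPTP-A final; reagent: OMFP substrate, 400 µM final; compound dosing: 20 µM single dose, 3% DMSO; incubation: 50 min dark incubation at room temperature; measured by: endpoint fluorescence intensity from OMFP dephosphorylation; measure: % inhibition relative to no-enzyme and uninhibited control wells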
Beacon interf DR: spectral interference with molecular beacon fluorescence, dose response, artefact control for DNMT1 inhibitor project, biochemical, fluorescent molecular beacon; shares compounds with DNMT1 inh; spectral interference counter-screen; IC50, µM; 200 tested, under 10 active; AID 602382, 2012
DNMT1 inh conf: DNMT1 methyltransferase inhibitor retest, confirmation, biochemical, molecular beacon, fluorescence, single concentration; shares compounds with DNMT1 inh; DNMT1 molecular beacon HinP1I cleavage; inhibition, % at 10 µM; 2,300 tested, 8% active; AID 602385, 2012;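 active = average inhibition of at least 30% in the single-concentration confirmation test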
DNMT1 interf: shows spectral interference in the DNMT1 beacon assay. 2,300 tested, 1% active. shares compounds with DNMT1 inh. activation (fluorescence interference), % at 10 µM. DNMT1 molecular beacon spectral interference counterscreen, fluorescence 485/520;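 active = activation of at least 30% at 10 µM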;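 note: DNMT1 catalytic domain with a HinP1I cleavage step and a FAM/dabcyl DNA beacon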
STEP conf: STEP phosphatase inhibitor hit confirmation, biochemical, fluorescence intensity, single concentration; 520 tested, 32% active; inhibition, % at 20 µM; AID 623866, 2012; recombinant STEP, OMFP fluorogenic substrate; shares compounds with STEP inh;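 note: 0% = enzyme with substrate plus DMSO and 100% = substrate without enzyme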
Active calls of the source: *; ? = inconclusive; nt = not tested or not shown. Hits are enriched below; roughly 1.6% of the tested compounds scored in any of these assays. Unless noted, the rule behind the calls is not given here.

SMILES	STEP inh	DNMT1 inh	SUMO1 PPI mod	CFTR F508del cor	Scp1 inh	LMPTP block	DNMT1 inh conf	DNMT1 interf	others
CN1[C@@H](CO)[C@@H]2c3ccccc3NC[C@@H]21	nt	nt	nt	-4	nt	nt	nt	nt
O=C(Cc1ccccn1)N1CCCCN2[C@H](CO)[C@@H](c3ccc(-c4ccc(F)cc4)cc3)[C@@H]2C1	nt	nt	nt	-1	nt	nt	nt	nt
Cn1cccc1/C=C1/C(=O)NC(=S)N(Cc2ccc(F)cc2)C1=O	1	91*	64*	0	11	15	105*	-5	Beacon interf DR=>99
CCCCN1C(=O)/C(=C/C=C/c2ccco2)C(=O)NC1=S	15	107*	24	-4	74*	6	23	-3	Beacon interf DR=>99
COc1ccc(CCn2c(O)c(C=NCc3ccc4c(c3)OCO4)c(=O)[nH]c2=O)cc1OC	0	-1	0	nt	-9	1	nt	nt
O=C1NC(=O)C(=Cc2ccc(-c3cc(Cl)ccc3[N+](=O)[O-])o2)C(=O)N1	9	78*	11	0	69*	23	2	-3
CCN(CC)c1ccc(/C=C2\C(=O)NC(=O)N(Cc3ccco3)C2=O)cc1	-3	39	5	nt	-1	0	nt	nt
CC(C)c1ccc(N2C(=O)NC(=O)/C(=C/C=C/c3ccco3)C2=O)cc1	4	86*	12	nt	2	0	10	5
O=C(Cc1ccccn1)N1CCCCN2[C@H](CO)[C@H](c3ccc(-c4ccc(F)cc4)cc3)[C@H]2C1	nt	nt	nt	5	nt	nt	nt	nt
O=c1[nH]c(=O)n(CCc2ccc(F)cc2)c(O)c1C=NCc1ccc2c(c1)OCO2	14	78*	0	nt	-6	50*	1	3
Cc1cccc(N2C(=O)NC(=O)/C(=C\c3ccc4c(c3)CCCN4Cc3ccccc3)C2=O)c1	-2	26	1	nt	-9	7	nt	nt
CN1C(=O)NC(=O)/C(=C\c2ccc([N+](=O)[O-])o2)C1=O	44*	101*	34	nt	53*	11	112*	-2	Beacon interf DR=>99
N#CC(C#N)=C(N)c1cccnc1	-1	62*	2	-1	-4	0	2	4
Cc1cc(C)cc(N2C(=O)NC(=O)/C(=C\C=C\c3ccco3)C2=O)c1	2	74*	4	?	4	2	2	-3
NN=C1C(Cl)=C(Cl)C(Cl)=C1Cl	72*	108*	12	-1	nt	84*	nt	nt	STEP conf=67*
C/C=C/c1ccc([C@@H]2[C@H]3CN(C(=O)Cc4cccnc4)CCCCN3[C@H]2CO)cc1	nt	nt	nt	1	nt	nt	nt	nt
O=C(Cc1ccccc1)OCCNC(=O)c1cccnc1	-4	2	1	nt	-3	-1	nt	nt
CCC(C)N1C(=O)/C(=C/c2ccc3c(c2)CCN3CCCCl)C(=O)NC1=S (centres undefined)	0	85*	-1	nt	-5	2	12	-3
CCCCN1C(=O)/C(=C/c2ccc(N(C)C)cc2)C(=O)N(Cc2ccco2)C1=O	-4	80*	7	nt	22	3	1	-1
O=C1NC(=O)N(Cc2ccc(F)cc2)C(=O)/C1=C\C=C\c1ccco1	2	26	11	2	14	1	nt	nt
O=C(O)[C@@H]1[C@@H](CO)[C@@H]2Cn3c(ccc(-c4ccncc4)c3=O)[C@H]1N2C(=O)C1CCC1	nt	nt	nt	0	nt	nt	nt	nt
